From ChEMBL document CHEMBL3853298, “Total synthesis and in vitro bioevaluation of clavaminols A, C, H & deacetyl clavaminol H as potential chemotherapeutic and antibiofilm agents” (Eur J Med Chem, 2016)
Values after ≈ are worked out from the molar mass of the structure shown.

Experiments:
Format in all cases: functional
Candida albicans [1] = assay: Antifungal activity against Candida albicans MTCC 3017 after 24 hrs by well diffusion method; settings: MTCC 3017, 24 h
Procedure, shortened: (§1)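 Candida/Issatchenkia lawns (0.1 mL suspension) on Mueller-Hinton agar; 6.0 mm bored wells receive compound across a 250 to 0.48 per-well dose range, methanol as negative control. Plates kept 24 h at 30 °C. MIC is the lowest concentration producing a visible inhibition zone. Duplicate runs, mean values.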

Candida albicans [2] = assay: Fungicidal activity against Candida albicans MTCC 7315 after 24 hrs; settings: MTCC 7315, 24 h
Procedure, shortened: (§2)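 Candida grown overnight in Mueller Hinton broth. Compound serially diluted in the same broth from 150 to 0 and inoculated to a final 1.5 × 10^8 CFU/mL (0.5 McFarland), then 24 h at 37 °C. Tube contents plated onto Mueller Hinton agar for 24 h at 37 °C. MFC is the lowest concentration killing the yeast. Duplicates.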

Candida albicans [3] = assay: Fungicidal activity against Candida albicans MTCC 3958 after 24 hrs; settings: MTCC 3958, 24 h; procedure, shortened: as §2
Candida albicans [4] = assay: Fungicidal activity against Candida albicans MTCC 227 after 24 hrs; settings: MTCC 227, 24 h; procedure, shortened: as §2
Candida albicans [5] = assay: Antifungal activity against Candida albicans MTCC 854 after 24 hrs by well diffusion method; settings: MTCC 854, 24 h; procedure, shortened: as §1
[6] = Antifungal activity against Candida parapsilosis MTCC 1744 after 24 hrs by well diffusion method; procedure, shortened: as §1
Candida albicans [7] = assay: Antifungal activity against Candida albicans MTCC 3958 after 24 hrs by well diffusion method; settings: MTCC 3958, 24 h; procedure, shortened: as §1
Candida albicans [8] = assay: Antifungal activity against Candida albicans MTCC 7315 after 24 hrs by well diffusion method; settings: MTCC 7315, 24 h; procedure, shortened: as §1
Candida albicans [9] = assay: Antifungal activity against Candida albicans MTCC 227 after 24 hrs by well diffusion method; settings: MTCC 227, 24 h; procedure, shortened: as §1
Candida albicans [10] = assay: Fungicidal activity against Candida albicans MTCC 854 after 24 hrs; settings: MTCC 854, 24 h; procedure, shortened: as §2
Candida albicans [11] = assay: Antifungal activity against Candida albicans MTCC 1637 after 24 hrs by well diffusion method; settings: MTCC 1637, 24 h; procedure, shortened: as §1
Candida albicans [12] = assay: Fungicidal activity against Candida albicans MTCC 3018 after 24 hrs; settings: MTCC 3018, 24 h; procedure, shortened: as §2
[13] = Antifungal activity against Candida krusei MTCC 3020 after 24 hrs by well diffusion method; settings: Pichia kudriavzevii; procedure, shortened: as §1
[Candida] aaseri [14] = Antifungal activity against Candida aaseri MTCC 1962 after 24 hrs by well diffusion method; settings: Yamadazyma aaseri, MTCC 1962, 24 h; procedure, shortened: as §1
Candida albicans [15] = assay: Fungicidal activity against Candida albicans MTCC 1637 after 24 hrs; settings: MTCC 1637, 24 h; procedure, shortened: as §2
Candida albicans [16] = assay: Antifungal activity against Candida albicans MTCC 183 after 24 hrs by well diffusion method; settings: MTCC 183, 24 h; procedure, shortened: as §1
Candida albicans [17] = assay: Antifungal activity against Candida albicans MTCC 3018 after 24 hrs by well diffusion method; settings: MTCC 3018, 24 h; procedure, shortened: as §1
Candida albicans [18] = assay: Fungicidal activity against Candida albicans MTCC 4748 after 24 hrs; settings: MTCC 4748, 24 h; procedure, shortened: as §2
Candida parapsilosis = assay: Fungicidal activity against Candida parapsilosis MTCC 1744 after 24 hrs; settings: Lodderomyces parapsilosis, MTCC 1744, 24 h
Procedure, shortened: (§3)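 Broth dilution in Mueller Hinton broth with serial compound concentrations from […]. Overnight Candida cultures added to a final 1.5 × 10^8 CFU/mL (0.5 McFarland). Incubated 24 h at 37 °C, then 10 µL of each tube plated on Mueller Hinton agar for 24 h at 37 °C. MFC taken as the lowest concentration that kills the strain. Run in duplicate.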

Nakaseomyces glabratus = assay: Fungicidal activity against Candida glabrata MTCC 3019 after 24 hrs; settings: MTCC 3019, 24 h; procedure, shortened: as §2
[19] = Antifungal activity against Candida glabrata MTCC 3019 after 24 hrs by well diffusion method; settings: Nakaseomyces glabratus; procedure, shortened: as §1
Pichia sporocuriosa [20] = assay: Antifungal activity against Issatchenkia hanoiensis MTCC 4755 after 24 hrs by well diffusion method; settings: MTCC 4755, 24 h; procedure, shortened: as §1
Candida albicans [21] = assay: Antifungal activity against Candida albicans MTCC 4748 after 24 hrs by well diffusion method; settings: MTCC 4748, 24 h; procedure, shortened: as §1
[Candida] aaseri [22] = Fungicidal activity against Candida aaseri MTCC 1962 after 24 hrs; settings: Yamadazyma aaseri, MTCC 1962, 24 h; procedure, shortened: as §2
Pichia sporocuriosa [23] = assay: Fungicidal activity against Issatchenkia hanoiensis MTCC 4755 after 24 hrs; settings: MTCC 4755, 24 h; procedure, shortened: as §3
Candida albicans [24] = assay: Fungicidal activity against Candida albicans MTCC 183 after 24 hrs; settings: MTCC 183, 24 h; procedure, shortened: as §2
Pichia kudriavzevii = assay: Fungicidal activity against Candida krusei MTCC 3020 after 24 hrs; settings: MTCC 3020, 24 h; procedure, shortened: as §3
Candida albicans [25] = assay: Fungicidal activity against Candida albicans MTCC 3017 after 24 hrs; settings: MTCC 3017, 24 h; procedure, shortened: as §2

MIC (Candida albicans [1]): 7.8 µg/mL (≈ 18.7 µM)
MIC (Candida albicans [5]): 7.8 µg/mL (≈ 18.7 µM)
MIC [6]: 7.8 µg/mL (≈ 18.7 µM)
MIC (Candida albicans [7]): 7.8 µg/mL (≈ 18.7 µM)
MIC (Candida albicans [8]): 7.8 µg/mL (≈ 18.7 µM)
MIC (Candida albicans [9]): 7.8 µg/mL (≈ 18.7 µM)
MIC (Candida albicans [11]): 7.8 µg/mL (≈ 18.7 µM)
MIC [13]: 7.8 µg/mL (≈ 18.7 µM)
MIC ([Candida] aaseri [14]): 7.8 µg/mL (≈ 18.7 µM)
MIC (Candida albicans [16]): 7.8 µg/mL (≈ 18.7 µM)
MIC (Candida albicans [17]): 7.8 µg/mL (≈ 18.7 µM)
MIC [19]: 7.8 µg/mL (≈ 18.7 µM)
MIC (Pichia sporocuriosa [20]): 7.8 µg/mL (≈ 18.7 µM)
MIC (Candida albicans [21]): 7.8 µg/mL (≈ 18.7 µM)
SMILES: Clc1ccc(COC(Cn2ccnc2)c2ccc(Cl)cc2Cl)c(Cl)c1 (stereo not drawn) [MICONAZOLE]
MFC (Candida albicans [2]): 7.8 µg/mL (≈ 18.7 µM)
MFC (Candida albicans [3]): 15.6 µg/mL (≈ 37.5 µM)
MFC (Candida albicans [4]): 15.6 µg/mL (≈ 37.5 µM)
MFC (Candida albicans [10]): 15.6 µg/mL (≈ 37.5 µM)
MFC (Candida albicans [12]): 7.8 µg/mL (≈ 18.7 µM)
MFC (Candida albicans [15]): 15.6 µg/mL (≈ 37.5 µM)
MFC (Candida albicans [18]): 7.8 µg/mL (≈ 18.7 µM)
MFC (Candida parapsilosis): 7.8 µg/mL (≈ 18.7 µM)
MFC (Nakaseomyces glabratus): 15.6 µg/mL (≈ 37.5 µM)
MFC ([Candida] aaseri [22]): 7.8 µg/mL (≈ 18.7 µM)
MFC (Pichia sporocuriosa [23]): 7.8 µg/mL (≈ 18.7 µM)
MFC (Candida albicans [24]): 7.8 µg/mL (≈ 18.7 µM)
MFC (Pichia kudriavzevii): 7.8 µg/mL (≈ 18.7 µM)
MFC (Candida albicans [25]): 7.8 µg/mL (≈ 18.7 µM)
